Data reported in publication PMC2787711 (Biochimica et biophysica acta, 2009).
Entries after “also recorded” stand apart in the source; their conditions may differ.

Columns and labels:
bovine bc1 complex = bovine bc1 complex (Bos taurus, UniProt P00157+P13272); experiment: Ubiquinol-cytochrome c reductase activity of purified bc1 complex; type: biochemical; conditions: for Selectivity Coefficient (comparison in words): IC50 bovine enzyme divided by IC50 yeast enzyme, Fig. 5
In short: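 Bovine heart bc1 complex, 2.5 nM, in phosphate pH 7.0 buffer with sucrose, EDTA, azide, KCN, dodecylmaltoside and 40 µM cytochrome c at 23 °C. Enzyme preincubated 1 min with increasing test compound; started with decylbenzoquinol; cytochrome c reduction read at 550 vs 539 nm. Duplicates averaged. IC50 taken from titration curves; Selectivity Coefficient = bovine IC50 / yeast IC50.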

[1] = target: center N of the yeast cytochrome bc1 complex (Saccharomyces cerevisiae, UniProt P00163+P08067); experiment: Pre-steady-state reduction of cytochrome b through center N; type: biochemical; conditions: 2 µM NQ1, 3 µM stigmatellin, oxidized bc1 complex
In short: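 Stopped-flow rapid scanning at 24 °C: 1 µM oxidized yeast bc1 complex with 3 µM stigmatellin, with or without 2 µM test compound. Rapid-mixed with 30 µM 2,3-dimethoxy-5-methyl-6-decyl-1,4-benzoquinol. Cytochrome b reduction followed as absorbance time course at 562 and 578 nm; 12–19 data sets averaged.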

[2] = target: center P of the yeast cytochrome bc1 complex (Saccharomyces cerevisiae, UniProt P00163+P08067); experiment: Pre-steady-state oxidant-induced reduction of cytochrome b through center P; type: biochemical; conditions: 2 µM inhibitor, bc1 complex pre-reduced with quinol, 3 µM antimycin
In short: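 Then 3 µM antimycin and 2 µM test compound added, 1 min further. Rapid-mixed with 3 µM cytochrome c; stopped-flow rapid-scanning spectroscopy at 24 °C. Absorbance change at 562 and 578 nm extracted; 12–19 data sets averaged.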

avian malaria = conditions: cited from earlier work
malaria = conditions: cited from earlier work
[3] = cited from earlier work

| Structure (SMILES) | Selectivity Coefficient (comparison in words) (bovine bc1 complex) | inhibition of oxidant-induced reduction of cytochrome b through center P [2] | other results |
| --- | --- | --- | --- |
| Cc1cccc2c1C(=O)C(O)=C(CC(C)CCCCCC(F)(F)F)C2=O (centres unmarked) [NQ3, 2-OH-3-(2-Me-trifluorooctyl)-8-Me-naphthoquinone] | higher selectivity than atovaquone | – | – |
| CC(CCCCCC(F)(F)F)CC1=C(O)C(=O)c2ccccc2C1=O (centres unmarked) [NQ1, 2-OH-3-(2-Me-trifluorooctyl)-naphthoquinone] | higher selectivity than atovaquone | completely inhibited | effect on cytochrome b reduction through center N [1]: no effect; also recorded: identical, superimposed kinetic traces in the presence and absence |
| CCCCCCC(C)CC1=C(O)C(=O)c2ccccc2C1=O (centres unmarked) [S-10576] | greatest selectivity | – | efficacy against avian malaria (avian malaria): effective; efficacy in humans (malaria): ineffective; Selectivity Coefficient relative to that of atovaquone (bovine bc1 complex; Selectivity Coefficient = IC50 bovine enzyme divided by IC50 yeast enzyme): ~10 fold; metabolism and excretion in vivo [3]: terminal two carbons of the side chain are modified by oxidation and the resulting more water soluble compound is rapidly excreted |
| O=C1C(O)=C([C@H]2CC[C@H](c3ccc(Cl)cc3)CC2)C(=O)c2ccccc21 [atovaquone, 2-[trans-4-(4’-chlorophenyl)cyclohexyl]-3-hydroxy-1,4-hydroxynaphthoquinone, reference compound] | – | greatly inhibited | – |
| CCCCCCC(C)CC1=C(O)C(=O)c2c(C)cccc2C1=O (centres unmarked) [NQ2, 2-OH-3-(2-Me-octyl)-8-Me-naphthoquinone] | higher selectivity than atovaquone | – | – |
